Laboratory results: ChEMBL document CHEMBL1212735, “Metronidazole resistance in Prevotella spp. and description of a new nim gene in Prevotella baroniae” (2010)
Converted amounts (≈) assume the structure as drawn.

Key:
Type in all cases: functional
Prevotella buccae [1] = test: Antimicrobial activity against Prevotella buccae LBN 465 deficient in nimI gene assessed as inhibition of growth after three consecutive subcultures on compound free medium by agar dilution method; details: Segatella buccae
Summary of the method: (§1)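 Resistance induction: bacterial suspensions were plated on supplemented brucella blood agar with rising metronidazole concentrations. Colonies from the highest concentration were tested by agar dilution. MIC was then redetermined after three consecutive subcultures on drug-free agar. Resistance counted as stable if the MIC held within ±1 dilution. Anaerobic growth at 37°C. Duplicate experiments.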

Prevotella baroniae [2] = test: Antimicrobial activity against Prevotella baroniae LBN 427 expressing nimI gene assessed as inhibition of growth after several passages on plates containing increasing concentrations of compound by agar dilution method; details: Segatella baroniae
Summary of the method: (§2)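 Induction of metronidazole resistance: bacterial suspensions inoculated onto brucella blood agar (5% sheep blood, hemin, vitamin K1) containing metronidazole at increasing concentrations, grown anaerobically at 37°C. Colonies growing at the highest concentration were retested for MIC by CLSI agar dilution on the same agar. Duplicate experiments.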

Prevotella nanceiensis [3] = test: Antimicrobial activity against slow growing colonies of Prevotella nanceiensis LBN 410 deficient in nim gene assessed as inhibition of growth at 48 hrs by agar dilution method; details: Hoylesella nanceiensis, LBN 410, 48 h
Summary of the method: (§3)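 Metronidazole MIC by agar dilution per CLSI M11-A7 on brucella agar with 5% sheep blood, hemin and vitamin K1. Plates incubated anaerobically at 35°C and read at 48 h, with a second reading after a further 72 h. B. fragilis ATCC 25285T and B. thetaiotaomicron ATCC 29741 served as controls. Done in duplicate; EUCAST breakpoints applied (S ≤4, R ≥8 μg/ml).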

Prevotella buccae [4] = test: Antimicrobial activity against Prevotella buccae LBN 465 deficient in nimI gene assessed as inhibition of growth after several passages on plates containing increasing concentration of compound by agar dilution method; details: Segatella buccae; summary of the method: as §2
Prevotella bivia [5] = test: Antimicrobial activity against Prevotella bivia LBN 371 deficient in nimI gene assessed as inhibition of growth after three consecutive subcultures on compound free medium by agar dilution method; summary of the method: as §1
Prevotella bivia [6] = test: Antimicrobial activity against slow growing colonies of Prevotella bivia LBN 330 deficient in nim gene assessed as inhibition of growth at 48 hrs by agar dilution method; details: LBN 330, 48 h
Summary of the method: (§4)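 Slowly growing colonies inside the Etest inhibition zone, seen after prolonged incubation (an additional 72 h after the 48 h reading), were subcultured without antibiotic. They were then retested for metronidazole MIC by agar dilution on supplemented brucella blood agar under anaerobic conditions.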

Prevotella baroniae [7] = test: Antimicrobial activity against Prevotella baroniae LBN 475 expressing nimI gene assessed as inhibition of growth after several passages on plates containing increasing concentration of compound by agar dilution method; details: Segatella baroniae; summary of the method: as §2
Prevotella bivia [8] = test: Antimicrobial activity against Prevotella bivia LBN 336 deficient in nim gene assessed as inhibition of growth at 48 hrs by agar dilution method; details: LBN 336, 48 h
Summary of the method: (§5)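 Metronidazole MIC by agar dilution (CLSI M11-A7) on brucella agar with 5% sheep blood, hemin and vitamin K1. Plates were read after 48 h at 35°C under anaerobic conditions. Susceptible was MIC ≤ 4 μg/ml and resistant MIC ≥ 8 μg/ml (EUCAST). B. fragilis ATCC 25285T and B. thetaiotaomicron ATCC 29741 were run as controls. Duplicate assays.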

Prevotella bivia [9] = test: Antimicrobial activity against Prevotella bivia LBP 69 deficient in nim gene assessed as inhibition of growth at 48 hrs by agar dilution method; details: LBP 69, 48 h; summary of the method: as §5
Prevotella nanceiensis [10] = test: Antimicrobial activity against Prevotella nanceiensis LBN 410 deficient in nimI gene assessed as inhibition of growth after three consecutive subcultures on compound free medium by agar dilution method; details: Hoylesella nanceiensis
Summary of the method: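 Stability of induced resistance: metronidazole-selected isolates were subcultured three consecutive times on drug-free brucella blood agar (5% sheep blood, hemin, vitamin K1) under anaerobic conditions, then MIC was redetermined by CLSI agar dilution. Resistance was called stable if the MIC held within ±1 dilution. Duplicate experiments.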

Prevotella baroniae [11] = test: Antimicrobial activity against Prevotella baroniae LBP 9 expressing nim gene assessed as inhibition of growth at 48 hrs by agar dilution method; details: Segatella baroniae, LBP 9, 48 h; summary of the method: as §5
Prevotella nanceiensis [12] = test: Antimicrobial activity against slow growing colonies of Prevotella nanceiensis LBN 298 deficient in nim gene assessed as inhibition of growth at 48 hrs by agar dilution method; details: Hoylesella nanceiensis, LBN 298, 48 h; summary of the method: as §3
Prevotella bivia [13] = test: Antimicrobial activity against slow growing colonies of Prevotella bivia LBN 374 deficient in nim gene assessed as inhibition of growth at 48 hrs by agar dilution method; details: LBN 374, 48 h; summary of the method: as §3
Prevotella bivia [14] = test: Antimicrobial activity against slow growing colonies of Prevotella bivia LBN 336 deficient in nim gene assessed as inhibition of growth at 48 hrs by agar dilution method; details: LBN 336, 48 h; summary of the method: as §4
Prevotella baroniae [15] = test: Antimicrobial activity against Prevotella baroniae LBN 430 expressing nimI gene assessed as inhibition of growth after several passages on plates containing increasing concentrations of compound by agar dilution method; details: Segatella baroniae; summary of the method: as §2
Prevotella bivia [16] = test: Antimicrobial activity against Prevotella bivia LBN 467 deficient in nimI gene assessed as inhibition of growth after three consecutive subcultures on compound free medium by agar dilution method; summary of the method: as §1
Prevotella bivia [17] = test: Antimicrobial activity against Prevotella bivia LBN 350 deficient in nim gene assessed as inhibition of growth at 48 hrs by agar dilution method; details: LBN 350, 48 h; summary of the method: as §5
Prevotella nanceiensis [18] = test: Antimicrobial activity against Prevotella nanceiensis LBN 293b deficient in nimI gene assessed as inhibition of growth after several passages on plates containing increasing concentration of compound by agar dilution method; details: Hoylesella nanceiensis; summary of the method: as §2
Prevotella bivia [19] = test: Antimicrobial activity against Prevotella bivia LBP 4 deficient in nim gene assessed as inhibition of growth at 48 hrs by agar dilution method; details: LBP 4, 48 h; summary of the method: as §5
Prevotella bivia [20] = test: Antimicrobial activity against slow growing colonies of Prevotella bivia LBP 69 deficient in nim gene assessed as inhibition of growth at 48 hrs by agar dilution method; details: LBP 69, 48 h; summary of the method: as §3
Prevotella bivia [21] = test: Antimicrobial activity against Prevotella bivia LBN 339 deficient in nim gene assessed as inhibition of growth at 48 hrs by agar dilution method; details: LBN 339, 48 h; summary of the method: as §5
Prevotella nanceiensis [22] = test: Antimicrobial activity against slow growing colonies of Prevotella nanceiensis LBN 293b deficient in nim gene assessed as inhibition of growth at 48 hrs by agar dilution method; details: Hoylesella nanceiensis; summary of the method: as §3
Prevotella nanceiensis [23] = test: Antimicrobial activity against Prevotella nanceiensis LBN 410 deficient in nim gene assessed as inhibition of growth at 48 hrs by agar dilution method; details: Hoylesella nanceiensis, LBN 410, 48 h; summary of the method: as §5
Prevotella nanceiensis [24] = test: Antimicrobial activity against Prevotella nanceiensis LBN 297 deficient in nim gene assessed as inhibition of growth at 48 hrs by agar dilution method; details: Hoylesella nanceiensis, LBN 297, 48 h; summary of the method: as §5
Prevotella bivia [25] = test: Antimicrobial activity against Prevotella bivia LBN 330 deficient in nim gene assessed as inhibition of growth at 48 hrs by agar dilution method; details: LBN 330, 48 h; summary of the method: as §5
Prevotella bivia [26] = test: Antimicrobial activity against slow growing colonies of Prevotella bivia LBN 334 deficient in nim gene assessed as inhibition of growth at 48 hrs by agar dilution method; details: LBN 334, 48 h; summary of the method: as §4
Prevotella bivia [27] = test: Antimicrobial activity against slow growing colonies of Prevotella bivia LBN 467 deficient in nim gene assessed as inhibition of growth at 48 hrs by agar dilution method; details: LBN 467, 48 h; summary of the method: as §3
Bacteroides fragilis = test: Antimicrobial activity against Bacteroides fragilis ATCC 25285T deficient in nimI gene assessed as inhibition of growth at 48 hrs by agar dilution method; summary of the method: as §5

Cc1ncc([N+](=O)[O-])n1CCO [METRONIDAZOLE]
MIC (Prevotella buccae [1]): 64 µg/mL (≈ 374 µM)
MIC (Prevotella baroniae [2]): 128 µg/mL (≈ 748 µM)
MIC (Prevotella nanceiensis [3]): 32 µg/mL (≈ 187 µM)
MIC (Prevotella buccae [4]): 128 µg/mL (≈ 748 µM)
MIC (Prevotella bivia [5]): > 256 µg/mL
MIC (Prevotella bivia [6]): 16 µg/mL (≈ 93.5 µM)
MIC (Prevotella baroniae [7]): 256 µg/mL (≈ 1500 µM)
MIC (Prevotella bivia [8]): 2 µg/mL (≈ 11.7 µM)
MIC (Prevotella bivia [9]): 2 µg/mL (≈ 11.7 µM)
MIC (Prevotella nanceiensis [10]): 256 µg/mL (≈ 1500 µM)
MIC (Prevotella baroniae [11]): 2 µg/mL (≈ 11.7 µM)
MIC (Prevotella nanceiensis [12]): 32 µg/mL (≈ 187 µM)
MIC (Prevotella bivia [13]): 8 µg/mL (≈ 46.7 µM)
MIC (Prevotella bivia [14]): 32 µg/mL (≈ 187 µM)
MIC (Prevotella baroniae [15]): 128 µg/mL (≈ 748 µM)
MIC (Prevotella bivia [16]): > 256 µg/mL
MIC (Prevotella bivia [17]): 2 µg/mL (≈ 11.7 µM)
MIC (Prevotella nanceiensis [18]): 256 µg/mL (≈ 1500 µM)
MIC (Prevotella bivia [19]): 2 µg/mL (≈ 11.7 µM)
MIC (Prevotella bivia [20]): 8 µg/mL (≈ 46.7 µM)
MIC (Prevotella bivia [21]): 2 µg/mL (≈ 11.7 µM)
MIC (Prevotella nanceiensis [22]): 32 µg/mL (≈ 187 µM)
MIC (Prevotella nanceiensis [23]): 1 µg/mL (≈ 5.84 µM)
MIC (Prevotella nanceiensis [24]): 2 µg/mL (≈ 11.7 µM)
MIC (Prevotella bivia [25]): 2 µg/mL (≈ 11.7 µM)
MIC (Prevotella bivia [26]): 16 µg/mL (≈ 93.5 µM)
MIC (Prevotella bivia [27]): 32 µg/mL (≈ 187 µM)
MIC (Bacteroides fragilis): 0.5 µg/mL (≈ 2.92 µM)
